The source of these data is article PMC5792653 (Nature chemical biology, 2017).

One assay has as its target T1, AMSH (Homo sapiens, UniProt O95630).
T1 sequence (O95630 1-424): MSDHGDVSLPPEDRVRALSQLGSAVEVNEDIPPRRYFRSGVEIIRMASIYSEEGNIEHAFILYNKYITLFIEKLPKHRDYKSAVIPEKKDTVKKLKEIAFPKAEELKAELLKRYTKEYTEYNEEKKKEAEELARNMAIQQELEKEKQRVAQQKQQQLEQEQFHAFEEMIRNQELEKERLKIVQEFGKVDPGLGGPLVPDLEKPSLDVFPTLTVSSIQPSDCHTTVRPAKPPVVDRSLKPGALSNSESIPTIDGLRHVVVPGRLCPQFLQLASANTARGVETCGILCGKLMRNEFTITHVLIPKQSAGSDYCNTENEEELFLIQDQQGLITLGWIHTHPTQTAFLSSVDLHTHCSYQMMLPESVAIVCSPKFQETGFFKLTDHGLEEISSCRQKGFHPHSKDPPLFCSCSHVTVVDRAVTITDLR
As to the kind of experiment: In vitro AMSH activity assay. In kind it is biochemical.

For the next assay, the target named is BRCC36 (Homo sapiens, UniProt P46736). The assay is described as follows: In vitro BRCC36 activity assay. In kind it is biochemical.
Chain of BRCC36 (P46736 whole entry): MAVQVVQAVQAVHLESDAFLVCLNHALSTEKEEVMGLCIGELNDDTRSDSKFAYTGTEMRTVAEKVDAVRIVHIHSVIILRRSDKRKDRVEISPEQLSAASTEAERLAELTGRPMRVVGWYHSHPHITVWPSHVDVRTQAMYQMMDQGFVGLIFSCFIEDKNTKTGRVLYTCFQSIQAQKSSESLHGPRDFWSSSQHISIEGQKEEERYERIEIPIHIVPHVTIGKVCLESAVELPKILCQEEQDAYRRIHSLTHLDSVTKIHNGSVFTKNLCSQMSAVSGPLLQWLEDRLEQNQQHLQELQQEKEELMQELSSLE
Chain of BRCC36 (Q9NWV8 whole entry, further chain): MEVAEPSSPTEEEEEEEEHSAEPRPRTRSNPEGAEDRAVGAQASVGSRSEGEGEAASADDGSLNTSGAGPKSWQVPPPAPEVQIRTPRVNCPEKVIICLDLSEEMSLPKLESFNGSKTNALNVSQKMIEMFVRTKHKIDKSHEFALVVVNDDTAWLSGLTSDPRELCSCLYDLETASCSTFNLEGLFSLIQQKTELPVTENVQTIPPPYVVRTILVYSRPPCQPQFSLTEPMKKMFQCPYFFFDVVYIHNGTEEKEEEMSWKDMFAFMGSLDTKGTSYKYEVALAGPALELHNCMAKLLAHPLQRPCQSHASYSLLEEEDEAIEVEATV
Chain of BRCC36 (Q9NXR7 whole entry, further chain): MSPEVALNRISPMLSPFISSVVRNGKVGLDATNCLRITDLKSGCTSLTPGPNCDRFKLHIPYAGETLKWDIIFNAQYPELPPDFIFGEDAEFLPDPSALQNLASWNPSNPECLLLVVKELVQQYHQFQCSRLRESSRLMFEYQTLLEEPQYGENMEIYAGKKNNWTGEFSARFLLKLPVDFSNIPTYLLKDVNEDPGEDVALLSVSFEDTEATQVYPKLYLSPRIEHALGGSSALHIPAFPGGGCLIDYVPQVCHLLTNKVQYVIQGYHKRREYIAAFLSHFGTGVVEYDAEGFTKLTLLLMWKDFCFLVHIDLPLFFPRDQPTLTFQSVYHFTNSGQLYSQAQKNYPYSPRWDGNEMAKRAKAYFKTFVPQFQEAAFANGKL
A further assay concerns the target T2, USP25 (Homo sapiens, UniProt Q9UHP3).
T2 sequence (Q9UHP3 1-1055): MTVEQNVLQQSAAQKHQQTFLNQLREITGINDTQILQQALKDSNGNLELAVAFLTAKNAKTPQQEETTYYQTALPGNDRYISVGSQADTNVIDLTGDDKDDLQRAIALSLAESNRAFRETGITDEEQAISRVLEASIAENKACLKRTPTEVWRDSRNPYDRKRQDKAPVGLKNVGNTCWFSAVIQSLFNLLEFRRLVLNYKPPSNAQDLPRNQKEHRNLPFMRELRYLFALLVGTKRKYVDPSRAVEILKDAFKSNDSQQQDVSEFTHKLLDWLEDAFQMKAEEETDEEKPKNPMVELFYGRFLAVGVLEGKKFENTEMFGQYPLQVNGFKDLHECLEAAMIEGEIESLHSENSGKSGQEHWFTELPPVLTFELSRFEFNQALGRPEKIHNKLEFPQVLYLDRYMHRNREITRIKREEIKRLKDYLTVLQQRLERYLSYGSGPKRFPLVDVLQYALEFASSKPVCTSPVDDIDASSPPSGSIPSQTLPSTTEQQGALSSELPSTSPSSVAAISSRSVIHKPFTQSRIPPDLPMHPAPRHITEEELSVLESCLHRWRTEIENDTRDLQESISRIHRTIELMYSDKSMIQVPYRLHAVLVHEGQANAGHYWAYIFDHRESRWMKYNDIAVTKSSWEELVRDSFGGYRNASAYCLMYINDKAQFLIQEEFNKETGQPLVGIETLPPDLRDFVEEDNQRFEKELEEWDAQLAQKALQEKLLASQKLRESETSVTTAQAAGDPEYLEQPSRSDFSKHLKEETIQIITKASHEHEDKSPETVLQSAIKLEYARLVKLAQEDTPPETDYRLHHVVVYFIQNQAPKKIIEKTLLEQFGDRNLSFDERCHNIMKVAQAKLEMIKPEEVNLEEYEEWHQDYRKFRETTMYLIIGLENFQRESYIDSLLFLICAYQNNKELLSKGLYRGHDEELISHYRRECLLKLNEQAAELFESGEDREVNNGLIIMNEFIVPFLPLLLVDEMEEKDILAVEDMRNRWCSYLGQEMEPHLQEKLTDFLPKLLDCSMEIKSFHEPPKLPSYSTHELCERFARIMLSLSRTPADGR
The assay is described as follows: In vitro DUB activity assay, USP25. In kind it is biochemical. To be noted: 50 μM THL. In short, it runs like this:
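Human USP25 or USP5 expressed in E. coli and purified. Enzyme (4 nM) preincubated 30 min at 30°C in Hepes pH 7.3 buffer (KOAc, Mg(OAc)2, EGTA, 1 mM DTT, Tween 20, ovalbumin, protease inhibitors) with DMSO, 50 μM test compound or 50 μM PR619. Reaction started with 1 μM K48-linked tetra-ubiquitin, stopped after 10 or 30 min with SDS sample buffer plus DTT, and analysed by anti-Ub Western blot.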

Another assay has as its target RNA polymerase III (Saccharomyces cerevisiae, UniProt P04051+P22276). As to the kind of experiment: In vitro run-off transcription using tailed templates, Pol III. The assay is classed as biochemical, S.cerevisiae. To be noted: affinity purified polymerase.
For a further assay, the system named is N.crassa. As to the kind of experiment: Transcript levels by qRT-PCR in N.crassa. In kind it is cell-based, Neurospora crassa. To be noted: 50 μM. The method in brief: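 N. crassa liquid cultures incubated 4 h with indicated test compound concentrations (frq), or with 50 μM over a time course (vvd). RNA quantified by TaqMan qRT-PCR and normalised to 28S rRNA. Three independent experiments, each measured in triplicate.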
For orientation: Quantitative PCR measures a nucleic acid by following its amplification.

“And” between values parts separate entries of the source, which are not always exact repeats. Equal values may be shown once.

What is called IC50 is the concentration that inhibits the measured activity by half.

On to `CC(=O)Nc1c2sscc-2n(C)c1=O` [THL, thiolutin], for which the “AMSH IC50 relative to that measured for Rpn11” value at AMSH (AMSH IC50 higher than Rpn11 IC50) was approximately 8 fold. Moreover, the concentration for half-maximal inhibition (IC50) at AMSH (IC50, inhibition of AMSH, absence of Zn(cyclen)^2+) was 4 µM and 3.96 µM. In addition, the “inhibition of AMSH in presence of Zn(cyclen)^2+” value on AMSH (presence of Zn(cyclen)^2+) is “inhibition was reversible by Zn(cyclen)^2+”. Moreover, on BRCC36, the “de-ubiquitylation of substrate by BRISC (in words)” value is “inhibited de-ubiquitylation of substrate by BRISC”. Also, the “inhibition of cystein isopeptidase UPS25” value against USP25 is recorded as “did not inhibit”. Also, the “inhibition of yeast RNA polymerase III, run-off transcription” value against RNA polymerase III is recorded as “None of the three yeast polymerases were inhibited”. For the same molecule, the “levels of the N.crassa transcripts vvd and frq” value in the assay with N.crassa is reported as “dropped rapidly”. In addition, in the assay with HEK293T cells, the “overall concentration of intracellular Zn^2+” value is listed as “did not reduce”.
